Source: ChEMBL document CHEMBL4028854, “Iminothioethers as Hydrogen Sulfide Donors: From the Gasotransmitter Release to the Vascular Effects” (J Med Chem, 2017)
One block for each compound: values may come before it. Activity calls are given as the source filed them. The calls are words filed in the database; no cut-off is given here.

Key:
Thoracic aorta [1] = experiment: Vasorelaxing effect in endothelium-denuded Wistar rat thoracic aorta ring assessed as reduction in KCl-induced contractile tone at 1 mM relative to KCl; type: functional
Thoracic aorta [2] = experiment: Vasorelaxing effect in endothelium-denuded Wistar rat thoracic aorta ring assessed as reduction in KCl-induced contractile tone; type: functional, tissue-based
Heart = experiment: Protection against angiotensin2-induced reduction in coronary flow in Langendorff perfused Wistar rat heart assessed as increase in coronary flow at 300 uM after 20 mins relative to control; type: functional
In short: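 Langendorff-perfused hearts were equilibrated for 20 min. Coronary spasm was induced with angiotensin II 0.1 µM, kept in the perfusate throughout. Compound (300 µM) or vehicle was then added to the perfusate for 20 min. Coronary flow was expressed as % of the mean of three basal readings. Hearts from 6-9 animals/group; mean ± SE.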

Rattus norvegicus = experiment: Antihypertensive activity in Wistar rat model of L-NAME-induced hypertension assessed as decrease in basal systolic blood pressure at 133 umol/kg, ip measured at 5 mins interval for 30 mins relative to control; type: functional
In short: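 Male 12-week-old normotensive Wistar rats (250 g), anaesthetized with sodium thiopental 60 mg/Kg. Tails warmed under an IR lamp for 15 min, and systolic pressure read by tail-cuff. Baseline taken, then L-NAME 100 mg/Kg i.p. given and pressure monitored 20 min. Test agent given i.p. in DMSO vehicle (0.33 ml/Kg). Read-outs taken every 5 min over 30 min and averaged, as % of the L-NAME-raised Psys. 6 rats/group.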

[3] = Drug metabolism in HSMC assessed as H2S release by measuring increase in fluorescence intensity at 1 mM after 1 hr by WSP1 dye based spectrofluorometric method relative to DADS; type: ADME, cell-based; conditions: human, 1000 µM
In short: (§1)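 Human aortic smooth muscle cells were seeded on gelatin-coated slides (30000/well). After 24 h they were loaded with WSP-1 (100 µM) for 30 min, and the supernatant was replaced by compound in HEPES standard buffer (pH 7.4). Fluorescence (λ 465-515 nm) was followed for 1 h and expressed as fluorescence index. Reference donor was used at 300 µM. Data are mean ± SE.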

[4] = Drug metabolism in HSMC assessed as H2S release at 1 mM by WSP1 dye based spectrofluorometric method; type: ADME, cell-based; conditions: human, 1000 µM, TDE = time-dependent effect; in short: as §1
[5] = Induction of intracellular cGMP level in sodium nitroprusside pretreated HSMC at 300 uM after 20 mins by ELISA (reference value: 0.446 +/- 0.005 pmol/ml); type: functional, Homo sapiens
HSMC [6] = experiment: Induction of membrane hyperpolarization in HSMC measured every 2.5 mins for 40 mins by DiBac4(3) dye based spectrofluorometric method; type: functional, cell-based; conditions: Homo sapiens
In short: (§2)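 Human aortic smooth muscle cells were grown in Medium 231 with SMGS at 37 °C, 5% CO2, and seeded at 72×10^3/well on gelatin 24 h before use. Cells were loaded 1 h with DiBac4(3) 2.5 µM in HEPES buffer, pH 7.4, at room temperature. Fluorescence (ex 488/em 520 nm) was read every 2.5 min for 40 min. (Ft-F0)/F0 was calculated, and AUC expressed as % of the NS1619 10 µM response. Six experiments ×6 replicates.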

[7] = Induction of membrane hyperpolarization in HSMC at 1 mM measured every 2.5 mins for 40 mins by DiBac4(3) dye based spectrofluorometric method relative to NS1619; type: functional, Homo sapiens; in short: as §2
HSMC [8] = experiment: Induction of intracellular cGMP level in HSMC at 300 uM after 20 mins by ELISA; type: functional, cell-based; conditions: Homo sapiens
[9] = Cytotoxicity in HSMC assessed as cell damage at 300 uM by propidium iodide staining based fluorescence microscopic method; conditions: human
In short: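 WSP-1-loaded human aortic smooth muscle cells were incubated with compound for 1 h. Cells were then washed, fixed in Bouin solution for 10 min, and washed twice. Nuclei were stained with propidium iodide, and slides were examined by fluorescence microscopy.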

[10] = Drug metabolism in HSMC assessed as H2S release at 300 uM by WSP1 dye based spectrofluorometric method; type: ADME, cell-based; conditions: human
In short: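 HASMCs seeded at 30000/well on gelatine-coated culture slides; after 24 h, loaded with 100 µM WSP-1 for 30 min. Dye solution replaced by compound in HEPES-buffered saline, pH 7.4, without added thiols. H2S-evoked fluorescence (λ 465–515 nm) was read by spectrofluorometer over 1 h and expressed as fluorescence index.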

[11] = Drug metabolism in HSMC assessed as H2S release at 300 uM by WSP1/propidium iodide staining based fluorescence microscopic method; type: ADME, cell-based; conditions: human
In short: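 HASMCs on gelatine-coated culture slides were loaded with 100 µM WSP-1 for 30 min, then incubated with compound in HEPES-buffered saline for 1 h. Cells were washed, fixed in Bouin solution for 10 min, washed twice and counterstained with propidium iodide for nuclei. Green WSP-1 fluorescence was examined by fluorescence microscopy.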

HSMC [12] = experiment: Induction of membrane hyperpolarization in HSMC at 10 uM measured every 2.5 mins for 40 mins by DiBac4(3) dye based spectrofluorometric method; type: functional, cell-based; conditions: Homo sapiens; in short: as §2

Structure (SMILES): N=C(SCc1ccccc1)c1ccc(O)cc1
Emax at 1000 µM (Thoracic aorta [1]): 82.1%
IC50 (Thoracic aorta [2]): 490 µM

Structure (SMILES): N=C(Sc1ccccc1)c1cccs1
Activity (Heart): inactive
Activity (Rattus norvegicus): inactive
fold change (FC) [3]: 50
Drug metabolism [4]: Tde
Activity [5]: 0.667 pmol/mL
Emax at 1000 µM (Thoracic aorta [1]): 99.7%
Activity (HSMC [6]): Dose-dependent effect
Activity [7]: 36%
IC50 (Thoracic aorta [2]): 631 µM
Activity (HSMC [8]): inactive
Activity [9]: Toxic

Structure (SMILES): C=CCSSCC=C [DIALLYLDISULFIDE]
Drug metabolism [10]: Metabolite_Detected
Activity (Rattus norvegicus): 39%
Emax at 1000 µM (Thoracic aorta [1]): 41.7%
Drug metabolism [11]: Metabolite_Detected

Structure (SMILES): N=C(SCc1ccc2ccccc2c1)c1cccs1
Emax at 1000 µM (Thoracic aorta [1]): 20.4%

Structure (SMILES): N=C(SCc1ccccc1)c1ccccc1
Emax at 1000 µM (Thoracic aorta [1]): 86.5%
IC50 (Thoracic aorta [2]): 427 µM

Structure (SMILES): N=C(SCc1ccccc1)c1cccs1
Emax at 1000 µM (Thoracic aorta [1]): 89.9%
IC50 (Thoracic aorta [2]): 263 µM

Structure (SMILES): Oc1ccc(C(=S)NCc2ccccc2)cc1
Emax at 1000 µM (Thoracic aorta [1]): 88.2%
IC50 (Thoracic aorta [2]): 347 µM

Structure (SMILES): O=c1[nH]c2cc(C(F)(F)F)ccc2n1-c1cc(C(F)(F)F)ccc1O
Activity (HSMC [12]): Active

The remaining compounds from weak to strong by IC50 (Thoracic aorta [2]), led by results:

Drug metabolism [4]: Tde
Drug metabolism [11]: Metabolite_Detected
IC50 (Thoracic aorta [2]): 257 µM
Structure (SMILES): COc1ccc(C(=N)SCc2ccccc2)cc1
Activity (Heart): <=165%
Activity (Rattus norvegicus): 36%
Activity [5]: 0.489 pmol/mL
Emax at 1000 µM (Thoracic aorta [1]): 89.9%
Activity (HSMC [6]): Dose-dependent effect
Activity [7]: 149%
Activity (HSMC [8]): inactive

IC50 (Thoracic aorta [2]): 240 µM
Structure (SMILES): S=C(NCc1ccccc1)c1cccs1
Emax at 1000 µM (Thoracic aorta [1]): 91.7%

IC50 (Thoracic aorta [2]): 162 µM
Structure (SMILES): S=C(NCc1ccccc1)c1ccccc1
Emax at 1000 µM (Thoracic aorta [1]): 92.7%

IC50 (Thoracic aorta [2]): 129 µM
Structure (SMILES): COc1ccc(C(=S)NCc2ccccc2)cc1
Emax at 1000 µM (Thoracic aorta [1]): 96.8%
